Sampled rows, rich in hits. Any-hit rate of the full collection: about 5.4%.
EphB4 ephrin blk – antagonists of human EphB4-ephrin-B2 interaction | P54760 | EphB4 LBD / TNYL-RAW-Alexa532 peptide, fluorescence polarization | inhibition, % at 7 µM | actives 0.15% (n = 97,000);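 active = inhibition above the screen-wide mean inhibition plus 3 SD, cut at about 15% in these data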;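 also: 0% = DMSO wells and 100% = excess unlabeled TNYL-RAW peptide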
Cav3 T inh – human Cav3.2 channel inhibition, primary screen; actives 4% (n = 100,000); Cav3.2-expressing cells, Fluo-4 calcium fluorescence FDSS; stronger effect = lower value; AID 449739; O95180; B-score at 10 µM;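 active = single-dose well whose peak fluorescence ratio is a statistical outlier from its plate by either plate-standardised score or position-corrected B-score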
Rev-RRE block – inhibitors of HIV-1 Rev-RRE RNA interaction. P05866. Rev peptide-RRE RNA binding, FRET. inhibition, % at 8 µM. actives 0.79% (n = 97,000). AID 704;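 active = inhibition above the screen-wide mean plus 3 SD, cut at about 35% in these data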;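 also: 0% = median DMSO wells and 100% = median Neomycin B control wells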
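Assay system: Labelled RRE RNA duplex and labelled Rev peptide | Times: 5 min preincubation and 15 min binding, 25 °C | Detection: FRET, ex 480 nm, em 540 and 671 nm | Evaluation: % inhibition of FRET ratio versus controls | Benchmarks: DMSO wells as 0% and neomycin B wells as 100% inhibition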
DAT uptake mod – modulates human dopamine transporter uptake under cocaine; B-score at 10 µM; AID 449768; actives 1.3% (n = 110,000); Q01959; LLC-PK1 hDAT cells, [14C]-dopamine uptake with cocaine IC80; actives deviate in either direction;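 active = Z score or B-score, a plate-position-corrected score, falls beyond the plate's 99.7% confidence bounds, in either direction; inactive = both scores lie inside the 99.7% bounds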;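 also: scored against the spread of the other compound wells on the same plate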
Starred values were filed as active, the others as inactive; nt = no result given; ! = not confirmed by another sample; [ ] = another dose, or the depositor's remark.

SMILES	EphB4 ephrin blk	Cav3 T inh	Rev-RRE block	DAT uptake mod
Cc1ccc(CSC2=Nc3sccc3C3=NC(=O)CN23)cc1	3	-0.051	25	-0.67
CN1CCN(S(=O)(=O)c2ccc(NC(=O)C(C)(C)C)cc2)CC1	-9	-5.7*	0	-0.27
CCn1c(SCC(=O)N/N=C/c2ccc(OC)c(OC)c2)nc2ccccc21	-4	-1.6	7	4.2*
COc1ccc(-c2nnc(SC(C)C(=O)Nc3cccc(Cl)c3)o2)cc1 (stereo unspecified)	-4	-2.6	15	0.3
CN1CCc2c(sc3c2C(=O)NC(c2ccccn2)N3)C1 (stereo unspecified)	2	0.75	43*	-0.074
COc1ccc(-n2cnnc2SCC(=O)c2cc(C)n(Cc3cccs3)c2C)cc1	-11	-5.4*	-4	-1.2
CCN(CCCNC(=O)CNC(=O)Cn1cnc2ccccc2c1=O)c1cccc(C)c1	nt	-3.9*	nt	0.78
COc1ccccc1C1=NOC(C)(c2nnc(-c3cccc(Cl)c3)o2)C1 (stereo unspecified)	nt	-0.27	nt	-0.083
COc1ccc(/C(O)=C/c2nc3ccccc3n(-c3ccccc3)c2=O)cc1	3	-0.069	78*	1.1
Clc1ccc(-c2noc(CSc3nnc(Cc4cccs4)n3-c3ccccc3)n2)cc1	6	-5.7*	4	2.4
N#CC1=C(N)SC(N)=C(C#N)C1CCC1CCCCC1	-2	-0.11	68*	-1.1
c1ccc(-n2ncc3c(NCc4cccnc4)ncnc32)cc1	-2	0.89	5	2.6*
CC1(C)Cc2c(C#N)c(N3CCCC3)nc(-c3ccco3)c2CO1	0	-1.7	11	0.58
CNC(=O)C1CC(=O)N(Cc2ccccc2)C(=Nc2ccc(OC)cc2)S1 (stereo unspecified)	3	-0.58	9	-0.49
CC(C)Cn1c(=O)c2c(nc3n2CCCN3CCc2ccccc2)n(C)c1=O	-11	0.75	-8	0.88
Clc1ccc(-c2nc3cnccn3c2NC2CCCC2)cc1	8	-5*	11	0.17
O=C(Nc1ccc(F)cc1)N1CCN(C/C=C/c2ccccc2)CC1	5	-1.8	8	1.6
CCOc1cc(C(=S)N2CCCCC2)ccc1OS(=O)(=O)c1ccc(Br)cc1	-11	-4.9*	-6	0.36
O=C1C2C3C=CC(C4CC34)C2C(=O)N1/N=C/c1ccc(-c2ccc(Cl)cc2[N+](=O)[O-])o1 (stereo unspecified)	-2	-1	15	1
CSc1cccc(NC(=O)CN(c2cccc(C)c2)S(C)(=O)=O)c1	0	-4.3*	-1	-0.82
Cc1ccnc(NCn2nnc3ccccc32)c1	-1	-0.47	8	0.069
CCC(C(=O)N1CCN(c2cccc(Cl)c2)CC1)c1ccccc1 (stereo unspecified)	-14	-5.3*	5	-0.83
CCOC(=O)c1ccccc1NC(=O)CSc1nnnn1C	0	0.071	10	0.0049
O=C(N[C@@H](Cc1ccccc1)C(=O)NC1CCCCCC1)c1ccco1	2	-0.018	1	-0.37
CC(C)(C)c1ccc(S(=O)(=O)NCCOCC(F)(F)C(F)F)cc1	-2	-3.8*	8	-1.2
SMILES	EphB4 ephrin blk	Cav3 T inh	Rev-RRE block	DAT uptake mod
CCc1ccc(N(CC)C(=O)c2ccc3c(Cl)c4c(nc3c2)CCC4)cc1	nt	-3.2*	nt	1
Cc1cc(C)cc(-n2c(C)cc(/C=N/NC(=O)CSc3ncccn3)c2C)c1	-6	-6.8*	-6	1.6
COc1ccc(S(=O)(=O)c2c(N)n(Cc3ccco3)c3nc4ccccc4nc23)cc1	5	-1.1	53*	2.3
O=C(ON=C1CCN(S(=O)(=O)c2ccccc2)CC1)c1ccc(F)cc1	-7	-0.34	3	-0.029
CCOc1ccc(NCc2nnc(SCc3ccccc3Cl)n2-c2ccccc2)cc1	0	-4.2*	1	-12*
Cc1ccc(S(=O)(=O)NCCN=C(CN2CCCC2)NS(=O)(=O)c2ccc(C)cc2)cc1	1	0.16	8	2.3
Cc1cc(Cl)c2c(c1)[C@]1(C(=O)N2)[C@@H]2C(=O)N(Cc3ccccc3)C(=O)[C@@H]2[C@@H]2CCCN21	-3	-1.6	5	0.28
Cn1nc(-c2ccccc2)c2nc3ccccc3nc21	3	-0.65	92*[fluorescence artefact?]	-0.23
CCc1nc(N2CCCC2)c(C#N)c2c1CCCC2	1	-1.3	20	-0.17
CNc1ccc(C(O)(C(F)(F)F)C(F)(F)F)cc1C(O)(C(F)(F)F)C(F)(F)F	-3	-7.1*	10	1.9

Screening data deposited in PubChem BioAssay by several laboratories.
